Data as given in ChEMBL document CHEMBL3112569, “3-Ketone-4,6-diene ceramide analogs exclusively induce apoptosis in chemo-resistant cancer cells” (Bioorg Med Chem, 2014).
Each block holds one molecule with its values, some of them ahead of it. Activity calls are given as the source filed them. No cut-off for these calls is given here.

How the values were obtained:
[1] = target: T1, Ceramide glucosyltransferase (Homo sapiens) (UniProt Q16739); assay: Inhibition of GCS in human NCI/ADR-RES cells assessed as decrease in ratio of glucosylceramide to ceramide level at IC50 after 4 hrs by TLC assay; assay type: cell-based
T1 sequence (whole entry): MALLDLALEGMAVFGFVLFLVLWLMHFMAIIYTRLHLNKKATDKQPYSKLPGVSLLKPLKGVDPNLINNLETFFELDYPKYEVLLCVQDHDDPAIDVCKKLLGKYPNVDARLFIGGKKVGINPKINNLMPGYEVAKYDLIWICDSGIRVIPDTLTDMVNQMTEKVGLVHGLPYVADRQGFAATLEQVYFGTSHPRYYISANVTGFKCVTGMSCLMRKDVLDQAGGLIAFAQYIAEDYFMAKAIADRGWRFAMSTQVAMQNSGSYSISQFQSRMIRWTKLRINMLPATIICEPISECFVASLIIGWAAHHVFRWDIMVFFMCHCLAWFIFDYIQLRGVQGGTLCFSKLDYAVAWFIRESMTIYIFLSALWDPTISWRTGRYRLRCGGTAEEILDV

[2] = target: T1, Ceramide glucosyltransferase (Homo sapiens); assay: Inhibition of GCS in human OVCAR8 cells assessed as decrease in ratio of glucosylceramide to ceramide level at IC50 after 4 hrs by TLC assay; assay type: cell-based; details: OVCAR-8
[3] = Cytotoxicity against human MCF7/DX cells assessed as cell viability after 72 hrs by CellTiter-Glo luminescence assay; assay type: functional, cell-based
How it was run: (§1)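 Cells grown overnight at 4000 per well in RPMI-1640 with 10% FBS, then treated with analogs for 72 h. Viability measured as luminescent ATP after incubation with CellTiter-Glo reagent. Three independent experiments.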

MCF7 [4] = assay: Cytotoxicity against human MCF7 cells assessed as cell viability after 72 hrs by CellTiter-Glo luminescence assay; assay type: functional, cell-based; details: MCF7, 72 h; how it was run: as §1
OVCAR-8 = assay: Cytotoxicity against human OVCAR8 cells assessed as cell viability after 72 hrs by CellTiter-Glo luminescence assay; assay type: functional, cell-based; details: OVCAR-8, 72 h; how it was run: as §1
[5] = Induction of apoptosis in human MCF-7TN-R cells assessed as caspase-9 activation at 2 times IC50 determined from MTT assay after 24 hrs by caspase Glo 9 assay relative to vehicle-treated control; assay type: functional
How it was run: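 MCF-7TN-R cells at 7500–10,000 per well in phenol-free DMEM adhered 24 h, then exposed 24 h at twice the MTT-derived IC50. Caspase-9 activity read by Caspase-Glo 9 luminescence, relative to DMSO vehicle. Triplicate on three occasions.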

NCI/ADR-RES = assay: Cytotoxicity against human NCI/ADR-RES cells assessed as cell viability after 72 hrs by CellTiter-Glo luminescence assay; assay type: functional, cell-based; how it was run: as §1
[6] = (§2) Induction of apoptosis in human MCF-7TN-R cells at 2 times IC50 determined from MTT assay after 24 hrs by ELISA relative to control; assay type: functional
How it was run: (§3)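 MCF-7TN-R cells at 7500–10,000 per well in phenol-free DMEM adhered 24 h, then treated 24 h at twice the MTT-derived IC50. DNA fragmentation read with cell death detection ELISA. Normalized to MTT viability on the same plate, duplicate on three occasions.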

[7] = Cytotoxicity against human MCF-7TN-R cells assessed as colony formation after 10 to 12 days by crystal violet staining assay; assay type: functional, cell-based
How it was run: (§4)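 Colony formation: 1000 cells per well in 10% DMEM, 24 h adhesion, then graded analog dilutions until colonies formed (generally 10–12 days). Fixed in 3% glutaraldehyde 30 min, stained 40 min with 0.2% crystal violet/20% methanol. Colonies over 30 cells hand-counted, normalized to DMSO control, IC50 from dose–response fit.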

MDA-MB-231 [8] = assay: Cytotoxicity against human MDA-MB-231 cells assessed as colony formation after 10 to 12 days by crystal violet staining assay; assay type: functional, cell-based; how it was run: as §4
MCF7 [9] = assay: Cytotoxicity against human MCF7 cells assessed as colony formation after 10 to 12 days by crystal violet staining assay; assay type: functional, cell-based; how it was run: as §4
[10] = Cytotoxicity against human MCF-7TN-R cells assessed as cell viability after 24 hrs by MTT assay; assay type: functional, cell-based
How it was run: (§5)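 Cells seeded at 7500–10,000 per well in phenol-free DMEM and allowed 24 h to adhere. Exposed to graded analog concentrations (1 to 100 μM) for 24 h, then MTT added for 3–4 h. Formazan dissolved in 20% SDS/50% DMF for 24 h, absorbance read at 550 nm. Expressed as % of DMSO vehicle, run in quadruplicate on three occasions, IC50 from dose–response fit.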

MDA-MB-231 [11] = assay: Cytotoxicity against human MDA-MB-231 cells assessed as cell viability after 24 hrs by MTT assay; assay type: functional, cell-based; details: MDA-MB-231, 24 h; how it was run: as §5
MCF7 [12] = assay: Cytotoxicity against human MCF7 cells assessed as cell viability after 24 hrs by MTT assay; assay type: functional, cell-based; details: MCF7, 24 h; how it was run: as §5
Homo sapiens = species on record: Homo sapiens; assay: as §2; assay type: functional; how it was run: as §3
[13] = Cytotoxicity against human MCF-7TN-R cells assessed as cell viability after 24 to 48 hrs by MTT assay; assay type: functional, cell-based

Ratio [1]: 1 | Ratio [2]: 0.6
SMILES: CCCCCCCCCC/C=C/C=C/C(=O)[C@H](CO)NC(=O)Cc1ccccc1
IC50 [3]: 3.92 µM | IC50 (MCF7 [4]): 3.92 µM | IC50 (OVCAR-8): 7.82 µM | fold change (FC) [5]: 3.59 | IC50 (NCI/ADR-RES): 4.92 µM | fold change (FC) [6]: 4.3 | IC50 [7]: 1.81 µM | IC50 (MDA-MB-231 [8]): 1400 nM | IC50 (MCF7 [9]): 3.4 µM | IC50 [10]: 4.26 µM | IC50 (MDA-MB-231 [11]): 161 µM | IC50 (MCF7 [12]): 22 µM

SMILES: CCCCCCCCCCCCCCNC(=O)[C@H](CO)NC(=O)Cc1ccccc1
IC50 [7]: 10.1 µM | IC50 (MDA-MB-231 [8]): 17600 nM | IC50 (MCF7 [9]): 10.2 µM | IC50 [10]: 29 µM | IC50 (MCF7 [12]): 234 µM

SMILES: CCCCCCCCCCCCC/C=C/[C@@H](O)[C@H](CO)NC(=O)CCCCCCC
fold change (FC) [5]: 1.18 | Activity (Homo sapiens): Active

SMILES: CCCCCCCCCCC/C=C/C=C/[C@@H](O)[C@H](CO)NC(=O)CCCCCCC
IC50 [13]: 11.3 µM

SMILES: CCCCCCCCCC/C=C/C=C/[C@@H](O)[C@@H]1COC(C)(C)N1C(=O)OC(C)(C)C
IC50 [7]: 5.19 µM | IC50 (MDA-MB-231 [8]): 3170 nM | IC50 (MCF7 [9]): 5.69 µM | IC50 [10]: 9.91 µM | IC50 (MDA-MB-231 [11]): 75.2 µM | IC50 (MCF7 [12]): 26.4 µM

SMILES: CCCCCCCCCC/C=C/C=C/C(=O)[C@@H]1COC(C)(C)N1C(=O)OC(C)(C)C
fold change (FC) [5]: 1.86 | fold change (FC) [6]: 3.09 | IC50 [7]: 1.85 µM | IC50 (MDA-MB-231 [8]): 1450 nM | IC50 (MCF7 [9]): 5.07 µM | IC50 [10]: 4.05 µM | IC50 (MDA-MB-231 [11]): 17.2 µM | IC50 (MCF7 [12]): 3.91 µM

SMILES: CCCCCCCCCCCCC/C=C/[C@@H](O)[C@H](CO)NC(=O)Cc1ccccc1
IC50 [7]: 5.62 µM | IC50 (MDA-MB-231 [8]): 1590 nM | IC50 (MCF7 [9]): 4.18 µM | IC50 [10]: 4.74 µM | IC50 (MDA-MB-231 [11]): 51.2 µM | IC50 (MCF7 [12]): 37.3 µM

Ratio [1]: 0.8 | Ratio [2]: 0.9
SMILES: CCCCCCCCCCCCCCNC(=O)[C@H](CO)/N=C/c1ccccc1
IC50 [3]: 10.1 µM | IC50 (MCF7 [4]): 14.1 µM | IC50 (OVCAR-8): 16.3 µM | IC50 (NCI/ADR-RES): 13.8 µM
